The whole screen tested about 330,000 compounds, of which about 220 (0.067%) were called active.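 Rule for the calls: active = response, share of CD8 T cells binding vesicles, and their 90th percentile fluorescence all below set limits (cut at about 80% in these data, passing the limit was not always enough); inactive = the rest, inconclusive results apart.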 For the sample, actives were picked, then their nearest neighbours and some compounds at random.
Test: murine CD8 T cell vesicle adhesion modulation – mouse 2C CD8+ T cells, flow cytometry, primary screen (AID 2052);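 for double positive events: binding gate set so that unloaded-vesicle control wells show 10% double positive cells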;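 for response (vesicle binding): values below 100% mean blocked vesicle binding to the CD8+ T cells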
Conditions: 2C CD8+ T cell-vesicle binding, at 7 µM, stronger effect = lower value; double positive events: measured here: CD8+ vesicle-bound cell fraction
In short: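 Incubation: binding step 1.5 h, 37 °C, antibody labelling 20 min, ice; system: murine 2C transgenic CD8+ T lymphocytes; technique: cytometric PE anti-B7-1 and Alexa647 anti-CD8 signals after 1% paraformaldehyde fixation; also added: QL9-charged Drosophila Ld/ICAM-1/B7-1 vesicles; control set: naked versus QL9-loaded vesicles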

Structure (SMILES) | double positive events [%] | response (vesicle binding)
Cn1ccc(=NC=C(C#N)C#N)c2ccccc21 | 46.1 | 136% (inactive)
O=C(CSc1nc2ccccc2c(=O)n1-c1ccccc1F)N1CCOCC1 | 37.3 | 244% (inactive)
COCc1cc(C)n(CC(=O)NCC2CCCO2)c(=O)c1C#N (stereo unspecified) | 19.7 | 237% (inactive)
CSc1sc(C(=O)NNC(=O)c2ccc(Cl)cc2)c2c1C=CCC2 | 57.7 | 168% (inactive)
Cc1cccc(C(=O)N2CCCC(Nc3ccc(C(C)C)cc3)C2)n1 (stereo unspecified) | 11.9 | 567% (inactive)
C[C@H](OC(=O)n1ccnc1)[C@@H]1O[C@@]2(C)CCC[C@@H]1O2 | 24.9 | 376% (inactive)
CCN(CC(=O)Nc1c(F)cccc1F)C(=O)CN1c2cccc3cccc(c23)S1(=O)=O | 43.4 | 247% (inactive)
COc1cc(NC(=S)NNC(=O)CC(C)C)c(OC)cc1Cl | 66.1 | 458% (inactive)
COc1ccc(CNc2nnnn2C)cc1 | 4 | 0% (active)
C=CC[C@@H](CC(=O)N[C@@H](CO)Cc1ccccc1)C(=O)NCCOC(=O)[C@@H](CC=C)CC(=O)OC(C)(C)C | 13.7 | 321% (inactive)
O=C(Nc1cccn(Cc2c(Cl)cccc2Cl)c1=O)c1ccc(Cl)cc1 | 24.7 | 379% (inactive)
Cc1ccc(C)c2[nH]c(=O)c(CCNC(=O)CC(C)C)cc12 | 38.5 | 832% (inactive)
CCc1nnc(NC(=O)CSc2nc(SC)ns2)s1 | 35.8 | 236% (inactive)
O=C(NCc1ccncc1)C1CCCN(S(=O)(=O)c2ccc(Br)cc2)C1 (stereo unspecified) | 50.3 | 342% (inactive)
CN(C)S(=O)(=O)c1cccc(NC(=O)COc2ccc3ccccc3c2)c1 | 30.4 | 566% (inactive)
CNC(=O)c1nnn(-c2ccccc2)c1C(=O)NC | 57.6 | 329% (inactive)
COc1ccccc1OCCn1c(SCC(N)=O)nc2ccccc21 | 16 | 348% (inactive)
COc1ccc([N+](=O)[O-])cc1NC(=O)c1ccc(N(Cc2ccccc2C)S(C)(=O)=O)cc1 | 0.1 | 6.1% (active)
Cc1c(Br)c([N+](=O)[O-])nn1CC(=O)N1CCN(Cc2ccccc2)CC1 | 63 | 210% (inactive)
CC(/C=C/C1(O)C(C)CC(=O)CC1(C)C)OC1OC(CO)C(O)C(O)C1O (stereo unspecified) | 38.7 | 185% (inactive)
CCOC(CNC(=O)C1CCN(S(=O)(=O)c2ccc3nc4c(c(C(=O)O)c3c2)CC(C)CC4)CC1)OCC (stereo unspecified) | 3.9 | 171% (inactive)

Structure (SMILES) | double positive events [%] | response (vesicle binding)
Cc1ccc(C(=O)NC2CCCC(C)C2C)cc1S(=O)(=O)N1CCCCC1 (stereo unspecified) | 56.1 | 659% (inactive)
COc1ccc(N(CC(=O)Nc2ccc(C)cc2C)S(=O)(=O)c2ccccc2[N+](=O)[O-])c(OC)c1 | 61.2 | 182% (inactive)
Cc1sc2ncnc(SCC(=O)Nc3ccc(CN4CCCC4)cc3)c2c1C | 35.3 | 104% (inactive)
COc1ccc(C(=O)COC(=O)c2nn(C)c(=O)c3ccccc23)c(OC)c1 | 13.7 | 187% (inactive)
O=C(CCc1nnc2ccc(NCc3ccco3)nn12)Nc1cc(F)ccc1F | 36.4 | 186% (inactive)
CCNC(=O)Nc1ccc(S(=O)(=O)Nc2cnc(C)nc2C)cc1 | 18.1 | 230% (inactive)
Cc1cc(C)cc(NC(=O)NC2CCN(CC(=O)Nc3cccc(Cl)c3C)CC2)c1 | 43.5 | 437% (inactive)
CC1C(c2ccccc2)=[N+]([O-])C2(CCCC2)N1O (stereo unspecified) | 34.2 | 259% (inactive)
Cc1ccccc1NC(=O)Nc1ccccc1N1CCCCC1 | 27.3 | 308% (inactive)
Cc1nc2ccc(C(=O)N(C)CC3CCCN(CCc4ccc(Cl)cc4)C3)cc2[nH]1 (stereo unspecified) | 20.7 | 442% (inactive)
Cc1ccc(C(=O)Nc2ccc(C)c(S(=O)(=O)N(C)C)c2)s1 | 45.5 | 218% (inactive)
Cc1cc(C)c(S(=O)(=O)c2cc(F)ccc2C)c(=O)[nH]1 | 44.2 | 185% (inactive)
CCCc1c(C(=O)Nc2ccc(F)cc2)cnn1-c1ccccc1 | 19.3 | 479% (inactive)
C/C=C/c1ccc(OCC(=O)NNC(=O)CN(C)S(=O)(=O)c2ccc(C)cc2)c(OC)c1 | 47.4 | 180% (inactive)
O=C(CSc1ccc(-c2ccccn2)nn1)Nc1ccccc1 | 12.5 | 157% (inactive)
CC1CCc2sc(C(=O)NCC(c3ccco3)N3CCCCC3)cc2C1 (stereo unspecified) | 29.9 | 209% (inactive)
Cc1cc(C)n2nc(C(=O)OCC(=O)N(C)CC(=O)Nc3ccc(F)cc3)nc2n1 | 43 | 342% (inactive)
O=C(COc1ccccc1)Nc1ccc(N2CCN(C(=O)c3cccs3)CC2)cc1 | 4.1 | 606% (inactive)
CC(Oc1ccc(Br)cc1)C(=O)NCC(c1ccco1)N1CCCCC1 (stereo unspecified) | 51.4 | 336% (inactive)
COC(=O)C1=CO[C@@H](O[C@@H]2O[C@H](CO)[C@@H](O)[C@H](O)[C@H]2O)C2C1C[C@H](O)[C@@H]2C (stereo partly specified) | 33.1 | 220% (inactive)
Nc1ccc(OCC(O)C[n+]2ccc(CCS(=O)(=O)[O-])cc2)cc1 (stereo unspecified) | 20.9 | 319% (inactive)

Structure (SMILES) | double positive events [%] | response (vesicle binding)
CCCCCC1CCC(c2nnc(SCC(C)=O)o2)CC1 (stereo unspecified) | 19.4 | 214% (inactive)
CN(C)N=Nc1ccc2nc[nH]c2c1 | 13.7 | 692% (inactive)
COc1cccc(NC(=O)COc2cc(C)cc3oc(=O)cc(C)c23)c1 | 34.7 | 510% (inactive)
COc1ccccc1S(=O)(=O)NCc1ccc(C(=O)N(C)Cc2ccc(F)cc2)cc1 | 31.2 | 557% (inactive)
CCOc1ccc2[nH]c(=O)c(CN(Cc3nnnn3CCc3ccccc3)CC3CCCO3)cc2c1 (stereo unspecified) | 50.9 | 238% (inactive)
CCCn1cc(S(=O)(=O)c2ccc(C)cc2)c(=O)c2cc(OCC)ccc21 | 38.4 | 435% (inactive)
CCOc1ccc2[nH]c(=O)c(C(c3nnnn3CCOC)N3CCOCC3)cc2c1 (stereo unspecified) | 11.4 | 261% (inactive)
C/C(=N\N(C)C)c1ccc(OCCOc2ccc([N+](=O)[O-])cc2)cc1 | 36.6 | 389% (inactive)
COc1cc(OC)c(-n2cc(-c3ccc(Cl)cc3)[nH]c2=O)cc1Cl | 39.5 | 546% (inactive)
COc1ccc(CCNC(=O)c2ccccc2OCc2ccccc2)cc1 | 12.3 | 205% (inactive)
CCCCOc1ccc(NC(=O)CSCC(=O)OCC)cc1 | 29.6 | 186% (inactive)
CSc1nnc(SCc2nc3sc(C(=O)O)c(C)c3c(=O)[nH]2)s1 | 37.4 | 501% (inactive)
COc1ccc(C2=Nn3c(nnc3-c3ccccc3OC)SC2)cc1OC1CCCC1 | 2.5 | 196% (inactive)
O=C(NCc1ccc2c(c1)OCO2)c1ccc(Cl)s1 | 0 | 0% (active)
Brc1c(CSc2nncc3ccccc23)nc2ccccn12 | 26.2 | 103% (inactive)
COc1cc(/C=C/C(=O)N2CCc3ccccc3C2)cc(OC)c1OC | 39.9 | 216% (inactive)
CCn1c2c(c3ccc(OC)cc31)CCCC2=O | 43.3 | 241% (inactive)
CC1(C)C2CC=C(/C=N/NC(=O)C3CC3)C1C2 (stereo unspecified) | 55.1 | 548% (inactive)
O=C(NN1C(=O)C2C3C=CC(C3)C2C1=O)c1ccco1 (stereo unspecified) | 43 | 570% (inactive)
COCCn1nnnc1C(c1cc2ccc(OC)cc2[nH]c1=O)N1CCc2ccccc2C1 (stereo unspecified) | 16.7 | 0% (active)
COc1ccc(C(=O)OCC(=O)NC(=O)CCSc2ccccc2)cc1 | 48.7 | 413% (inactive)

Structure (SMILES) | double positive events [%] | response (vesicle binding)
CCOC(=O)c1cccc(NC(=O)C2CCCN(S(=O)(=O)c3cnc[nH]3)C2)c1 (stereo unspecified) | 47.8 | 586% (inactive)
CS(=O)(=O)c1ccc(C(=O)NNC(=O)c2cccs2)cc1 | 52.2 | 322% (inactive)
COc1ccc(N2CC(C)Cn3c2nc2c3c(=O)n(Cc3ccccc3F)c(=O)n2C)c(OC)c1 (stereo unspecified) | 27.6 | 423% (inactive)
CCN1CCN(C(=O)C2CCN(S(=O)(=O)c3cc(Cl)ccc3Cl)CC2)CC1 | 29.3 | 223% (inactive)
COc1ccc(NC(C(=O)Nc2cccc(C(C)=O)c2)c2ccccc2)cc1 (stereo unspecified) | 36 | 198% (inactive)
CC(NC(=S)Nc1ccccc1)C1COc2ccccc2O1 (stereo unspecified) | 63 | 843% (inactive)
O=C(CN1CCN(C2CCCCC2)CC1)Nc1ccccc1N1CCCCC1 | 6.3 | 0% (active)
CCCN1CCN(C(=O)Cn2ncc3ccccc32)CC1 | 45.8 | 326% (inactive)
COc1cccc(C(=O)NNC(=O)/C=C/c2ccccc2)c1 | 61.7 | 433% (inactive)
NC(=O)COc1ccc(C23CC4CC(CC(C4)C2)C3)cc1 | 52.9 | 159% (inactive)
O=C(Nc1ccc(N2CCOCC2)cc1)c1ccc(-c2ccccc2[N+](=O)[O-])o1 | 30.7 | 205% (inactive)
Cc1ccc(-c2nnc(C)c(N3CC(C)OC(C)C3)n2)cc1 (stereo unspecified) | 50.8 | 123% (inactive)
Cc1c(NC(=S)Nc2ccccc2)c(=O)n(-c2ccccc2)n1C | 28 | 297% (inactive)
Cc1ccc(-n2nc3c(c2NC(=O)CCC2CCCCC2)CS(=O)C3)cc1 (stereo unspecified) | 41.6 | 834% (inactive)
CC1=C(C(N)=O)C(c2sccc2C)n2nnnc2N1 (stereo unspecified) | 23.4 | 292% (inactive)
Cc1cccc(C(=O)NCc2nnc(SC(C)C(=O)Nc3nnc(C)s3)n2C)c1 (stereo unspecified) | 13.6 | 258% (inactive)
CCc1ccc(-n2c(SCc3cc(=O)n4cc(Br)ccc4n3)nc3[nH]ncc3c2=O)cc1 | 30.8 | 314% (inactive)
Cc1noc(C)c1CSc1nnc2ccc3ccccc3n12 | 43.2 | 196% (inactive)
OC(CNCc1ccc(Cl)c(Cl)c1)c1ccccc1 (stereo unspecified) | 58.3 | 66.1% (inactive)
Cc1ccc(NC(=O)CN(C)S(=O)(=O)c2cnc[nH]2)cc1C | 18.7 | 261% (inactive)
